Measured values as given in ChEMBL document CHEMBL4706620, “Design, synthesis, biological activity evaluation of 3-(4-phenyl-1H-imidazol-2-yl)-1H-pyrazole derivatives as potent JAK 2/3 and aurora A/B kinases multi-targeted inhibitors” (Eur J Med Chem, 2021).

Tests used:
[1] = target: T1, Tyrosine-protein kinase JAK3 (Homo sapiens, UniProt P52333); assay: Inhibition of JAK3 (unknown origin) incubated for 40 mins in presence of ATP by Kinase-glo luminescence assay
T1 sequence (P52333 whole entry): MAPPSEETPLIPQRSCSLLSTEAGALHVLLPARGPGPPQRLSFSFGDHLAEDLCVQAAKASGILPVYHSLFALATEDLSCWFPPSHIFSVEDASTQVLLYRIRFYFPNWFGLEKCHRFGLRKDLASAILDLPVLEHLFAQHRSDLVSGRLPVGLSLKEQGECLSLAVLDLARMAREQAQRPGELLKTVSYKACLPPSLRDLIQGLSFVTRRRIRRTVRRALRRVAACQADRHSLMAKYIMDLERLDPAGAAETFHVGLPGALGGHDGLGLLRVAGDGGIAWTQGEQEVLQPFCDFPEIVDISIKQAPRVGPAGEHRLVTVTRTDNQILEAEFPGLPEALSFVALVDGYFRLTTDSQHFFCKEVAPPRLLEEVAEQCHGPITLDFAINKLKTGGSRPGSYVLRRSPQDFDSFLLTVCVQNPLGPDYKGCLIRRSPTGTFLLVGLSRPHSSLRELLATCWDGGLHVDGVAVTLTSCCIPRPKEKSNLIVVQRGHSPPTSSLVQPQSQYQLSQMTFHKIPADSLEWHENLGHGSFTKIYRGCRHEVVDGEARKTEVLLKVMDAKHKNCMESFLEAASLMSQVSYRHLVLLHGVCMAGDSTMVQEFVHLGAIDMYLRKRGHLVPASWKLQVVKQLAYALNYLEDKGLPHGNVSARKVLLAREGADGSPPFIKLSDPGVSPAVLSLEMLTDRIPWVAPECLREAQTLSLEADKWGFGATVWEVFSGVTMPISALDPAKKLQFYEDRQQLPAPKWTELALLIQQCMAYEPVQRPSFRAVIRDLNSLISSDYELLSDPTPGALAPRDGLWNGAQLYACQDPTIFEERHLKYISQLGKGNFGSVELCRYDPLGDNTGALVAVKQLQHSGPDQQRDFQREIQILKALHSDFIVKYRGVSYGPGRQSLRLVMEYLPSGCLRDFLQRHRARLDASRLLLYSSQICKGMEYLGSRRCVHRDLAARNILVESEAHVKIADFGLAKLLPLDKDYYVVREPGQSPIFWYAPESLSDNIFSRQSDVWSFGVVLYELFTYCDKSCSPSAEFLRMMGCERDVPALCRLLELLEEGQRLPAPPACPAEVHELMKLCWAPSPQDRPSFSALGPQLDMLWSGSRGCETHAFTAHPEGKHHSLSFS

Aurora kinase A = target: T2, Aurora kinase A (Homo sapiens, UniProt O14965); assay: Inhibition of Aurora A (unknown origin) incubated for 40 mins in presence of ATP by Kinase-glo luminescence assay
T2 sequence (O14965 whole entry): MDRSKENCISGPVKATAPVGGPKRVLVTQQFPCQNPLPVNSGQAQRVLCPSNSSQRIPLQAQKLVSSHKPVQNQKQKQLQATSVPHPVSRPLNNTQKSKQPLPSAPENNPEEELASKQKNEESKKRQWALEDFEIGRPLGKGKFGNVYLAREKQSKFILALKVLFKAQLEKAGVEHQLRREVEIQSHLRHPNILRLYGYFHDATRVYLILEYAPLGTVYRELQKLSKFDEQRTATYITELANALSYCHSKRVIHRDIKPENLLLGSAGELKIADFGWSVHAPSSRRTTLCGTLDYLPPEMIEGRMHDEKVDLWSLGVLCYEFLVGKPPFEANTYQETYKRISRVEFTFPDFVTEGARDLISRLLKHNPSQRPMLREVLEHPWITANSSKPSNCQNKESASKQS

K562 [2] = assay: Antiproliferative activity against human K562 cells assessed as reduction in cell growth measured after 72 hrs by CCK8 assay; type: functional, cell-based; conditions: K562, 72 h
HCT-116 [3] = assay: Antiproliferative activity against human HCT116 cells assessed as reduction in cell growth measured after 72 hrs by CCK8 assay; type: functional, cell-based; conditions: HCT-116, 72 h
[4] = target: Tyrosine-protein kinase JAK2 (Homo sapiens, UniProt O60674); assay: Inhibition of JAK2 (unknown origin) incubated for 40 mins in presence of ATP by Kinase-glo luminescence assay
Sequence of Tyrosine-protein kinase JAK2 (O60674 whole entry): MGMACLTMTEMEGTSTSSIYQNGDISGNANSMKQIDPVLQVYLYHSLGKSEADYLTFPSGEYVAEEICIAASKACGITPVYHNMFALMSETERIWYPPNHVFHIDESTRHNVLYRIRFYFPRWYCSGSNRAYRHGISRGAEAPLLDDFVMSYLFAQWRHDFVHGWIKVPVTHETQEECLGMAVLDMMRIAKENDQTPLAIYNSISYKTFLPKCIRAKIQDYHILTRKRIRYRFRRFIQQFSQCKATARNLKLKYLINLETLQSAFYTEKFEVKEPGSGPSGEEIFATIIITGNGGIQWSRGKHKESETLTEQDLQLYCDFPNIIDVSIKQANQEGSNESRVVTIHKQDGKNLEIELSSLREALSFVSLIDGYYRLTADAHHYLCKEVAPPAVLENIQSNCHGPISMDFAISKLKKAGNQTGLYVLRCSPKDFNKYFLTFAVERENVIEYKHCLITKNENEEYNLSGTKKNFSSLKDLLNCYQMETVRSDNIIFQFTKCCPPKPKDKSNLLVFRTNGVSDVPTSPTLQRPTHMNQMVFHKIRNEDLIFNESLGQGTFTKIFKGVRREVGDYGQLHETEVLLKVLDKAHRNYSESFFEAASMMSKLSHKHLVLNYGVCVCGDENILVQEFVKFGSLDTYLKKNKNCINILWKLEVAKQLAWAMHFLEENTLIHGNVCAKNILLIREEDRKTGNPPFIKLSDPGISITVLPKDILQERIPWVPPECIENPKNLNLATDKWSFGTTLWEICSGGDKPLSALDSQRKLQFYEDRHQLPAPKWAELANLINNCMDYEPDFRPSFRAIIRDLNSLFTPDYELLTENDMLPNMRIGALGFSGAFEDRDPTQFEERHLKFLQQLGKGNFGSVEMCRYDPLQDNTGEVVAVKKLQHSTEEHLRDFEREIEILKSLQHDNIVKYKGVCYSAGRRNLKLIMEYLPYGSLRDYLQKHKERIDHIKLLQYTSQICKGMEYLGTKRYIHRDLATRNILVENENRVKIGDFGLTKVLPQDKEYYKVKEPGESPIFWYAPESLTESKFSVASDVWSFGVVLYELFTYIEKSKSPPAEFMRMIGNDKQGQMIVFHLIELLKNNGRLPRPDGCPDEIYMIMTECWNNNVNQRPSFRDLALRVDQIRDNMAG

Aurora kinase B = Aurora kinase B (Homo sapiens, UniProt Q96GD4); assay: Inhibition of Aurora B (unknown origin) incubated for 40 mins in presence of ATP by Kinase-glo luminescence assay
Sequence of Aurora kinase B (Q96GD4 whole entry): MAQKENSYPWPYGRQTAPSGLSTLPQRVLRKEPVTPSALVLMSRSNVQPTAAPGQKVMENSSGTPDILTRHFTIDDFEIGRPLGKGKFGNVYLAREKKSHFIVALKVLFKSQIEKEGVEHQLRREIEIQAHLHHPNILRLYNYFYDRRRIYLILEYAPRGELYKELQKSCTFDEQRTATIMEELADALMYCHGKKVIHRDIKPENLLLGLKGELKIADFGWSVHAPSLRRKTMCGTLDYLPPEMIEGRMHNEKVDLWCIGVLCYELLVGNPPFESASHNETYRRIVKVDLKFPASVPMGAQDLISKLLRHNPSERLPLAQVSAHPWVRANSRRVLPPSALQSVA
Outline: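 Kinase reaction at 30 °C for 40 min in 40 mM Tris pH 7.4, 10 mM MgCl2, 0.1 mg/ml BSA, 1 mM DTT, 10 µM ATP, kinase plus substrate; compounds added from 10% DMSO dilutions (1% DMSO final). Remaining ATP measured by Kinase-Glo Plus luminescence; IC50 from nonlinear regression, normalized dose-response fit.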

Homo sapiens [5] = organism: Homo sapiens; assay: Selectivity for JAK2 (unknown origin) over Aurora B (unknown origin)
Homo sapiens [6] = organism: Homo sapiens; assay: Selectivity for JAK3 (unknown origin) over Aurora B (unknown origin)
Homo sapiens [7] = organism: Homo sapiens; assay: Selectivity for JAK2 (unknown origin) over Aurora A (unknown origin)
Homo sapiens [8] = organism: Homo sapiens; assay: Selectivity for JAK3 (unknown origin) over Aurora A (unknown origin)
K562 [9] = assay: Cell cycle arrest in human K562 cells assessed as accumulation of diploid cells at G2 phase at 10 uM incubated for 48 hrs by propidium iodide staining based flow cytometric analysis (reference value: 7.73 %); type: functional
K562 [10] = assay: Cell cycle arrest in human K562 cells assessed as accumulation of diploid cells at S phase at 10 uM incubated for 48 hrs by propidium iodide staining based flow cytometric analysis (reference value: 35.94 %); type: functional
HCT-116 [11] = assay: Cell cycle arrest in human HCT116 cells assessed as accumulation of diploid cells at G1 phase at 10 uM incubated for 48 hrs by propidium iodide staining based flow cytometric analysis (reference value: 77.62 %); type: functional
HCT-116 [12] = assay: Cell cycle arrest in human HCT116 cells assessed as accumulation of diploid cells at G2 phase at 10 uM incubated for 48 hrs by propidium iodide staining based flow cytometric analysis (reference value: 10.46 %); type: functional
HCT-116 [13] = assay: Cell cycle arrest in human HCT116 cells assessed as accumulation of diploid cells at S phase at 10 uM incubated for 48 hrs by propidium iodide staining based flow cytometric analysis (reference value: 11.92 %); type: functional
HCT-116 [14] = assay: Cell cycle arrest in human HCT116 cells assessed as accumulation at […] phase at 10 uM incubated for 48 hrs by propidium iodide staining based flow cytometric analysis (reference value: 2.01 %); type: functional

SMILES	IC50 [1] [nM]	IC50 (Aurora kinase A) [nM]	IC50 (K562 [2]) [nM]	IC50 (HCT-116 [3]) [nM]	IC50 [4] [nM]	IC50 (Aurora kinase B) [nM]	further results
O=C(Nc1c[nH]nc1-c1nc(-c2ccc(CN3CCOCC3)cc2)c[nH]1)c1ccc(Cl)cc1	64	2510	2630	> 10000			
COc1ccc(C(=O)Nc2c[nH]nc2-c2nc(-c3ccc(CN4CCOCC4)cc3)c[nH]2)cc1	24	359	5650	> 10000	14	> 1000	Selectivity ratio (Homo sapiens [5]): 20; Selectivity ratio (Homo sapiens [6]): 20; Selectivity ratio (Homo sapiens [7]): 20; Selectivity ratio (Homo sapiens [8]): 20
O=C(Nc1c[nH]nc1-c1nc(-c2ccc(CN3CCOCC3)cc2)c[nH]1)c1ccccc1			> 10000	> 10000			
CSc1nc(Cl)c(C)c(Nc2c[nH]nc2-c2ncc(-c3ccc(OCCCN4CCOCC4)cc3)[nH]2)n1			9880	16100			
O=C(Nc1c[nH]nc1-c1nc(-c2ccc(CN3CCOCC3)cc2)c[nH]1)c1ccc([N+](=O)[O-])cc1		466	4340	5210	1180	650	
Cc1nc(Cl)cc(Nc2c[nH]nc2-c2nc(-c3ccc(CN4CCOCC4)cc3)c[nH]2)n1	23	145	10000	> 10000	8		
COc1ccc(C(=O)Nc2c[nH]nc2-c2nc(-c3ccc(CN4CCCCC4)cc3)c[nH]2)cc1		1520	> 10000	> 10000			
O=C(Nc1c[nH]nc1-c1nc(-c2ccc(CN3CCCCC3)cc2)c[nH]1)c1cccc(Cl)c1	13	1130	2500	> 10000	16		Selectivity ratio (Homo sapiens [5]): 20; Selectivity ratio (Homo sapiens [6]): 20; Selectivity ratio (Homo sapiens [7]): 20; Selectivity ratio (Homo sapiens [8]): 20
O=C(Nc1c[nH]nc1-c1nc(-c2ccc(CN3CCCCC3)cc2)c[nH]1)c1ccc(Cl)cc1		2060	> 10000	1590			
O=C(Nc1c[nH]nc1-c1nc2ccc(CN3CCOCC3)cc2[nH]1)NC1CC1 [AT-9283]						62	Activity (K562 [9]): 14.99%; Activity (K562 [10]): 32.31%; Activity (HCT-116 [11]): 66.56%; Activity (HCT-116 [12]): 25.19%; Activity (HCT-116 [13]): 8.24%; Activity (HCT-116 [14]): 1.98%
